An excerpt weighted towards active compounds, which were near 5.1% of everything screened.
RORa activator: activators of orphan receptor RORA, primary screen, cell-based, luminescence; activation, % at 10 µM; 1.5% of 65,000 active; AID 560, 2006; CHO-K1 Gal4-RORA LBD luciferase reporter; percent increase over mock-subtracted basal signal;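 active means activation above the mean of all tested compounds plus 3 SD, cut at about 49% in these data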;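 further: 0% = DMSO-treated RORA cells and 100% = added signal equal to DMSO minus mock-transfected cells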
SF-1 act: activators of human SF-1, primary screen, cell-based, CHO-K1, Gal4-SF-1 LBD, luciferase luminescence; CHO-K1 Gal4-SF-1 LBD luciferase reporter; % increase over DMSO SF-1-specific signal; 1.9% of 65,000 active; activation, % at 10 µM;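 active means activation above the mean activation of all tested compounds plus 3 SD, cut at about 50% in these data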
Target sequence (Q13285 whole entry, looked up, the tested form may be a part): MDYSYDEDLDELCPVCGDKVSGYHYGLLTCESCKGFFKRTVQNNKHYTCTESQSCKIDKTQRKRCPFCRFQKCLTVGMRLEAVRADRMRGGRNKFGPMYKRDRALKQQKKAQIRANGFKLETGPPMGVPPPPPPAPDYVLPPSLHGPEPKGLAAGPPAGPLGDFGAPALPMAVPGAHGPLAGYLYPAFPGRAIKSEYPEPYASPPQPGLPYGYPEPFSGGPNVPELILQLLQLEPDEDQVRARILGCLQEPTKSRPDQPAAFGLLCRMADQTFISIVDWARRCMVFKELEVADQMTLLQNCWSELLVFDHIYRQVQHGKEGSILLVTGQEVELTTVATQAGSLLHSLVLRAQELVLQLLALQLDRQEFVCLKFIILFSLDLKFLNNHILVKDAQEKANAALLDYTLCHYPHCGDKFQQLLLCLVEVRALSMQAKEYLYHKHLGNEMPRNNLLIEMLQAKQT
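Assay system – CHO-K1 cells with Gal4–hSF-1 LBD chimera plus Gal4-driven luciferase · Quantity – 4,000 cells per well · Times – compound added 1 h post-seeding, 20 h exposure at 37 °C, 5% CO2 · Measured by – luciferase light emission · Benchmarks – DMSO and mock-transfected background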
ERa SRC1 inh: ERα–SRC-1 coactivator interaction inhibitors, primary screen, biochemical, TR-FRET, ERα LBD, estradiol-bound | inhibition, % at 25.6 µM | 1.7% of 86,000 active | Estrogen receptor (Homo sapiens), P03372 | TR-FRET ER-alpha LBD / SRC-1 peptide; in the data active means inhibition above about 50%;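 further: 0% = receptor plus peptide control and 100% = peptide only without receptor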
ERb SRC1 inh: inhibitors of ERβ-SRC1 coactivator interaction, primary screen, biochemical, TR-FRET, ERβ LBD, SRC-1 peptide. TR-FRET ER-beta LBD / SRC1-Cy5 peptide binding; receptor agonist-loaded with 1 µM estradiol. inhibition, % at 25.6 µM. Estrogen receptor beta (Homo sapiens), Q92731. AID 633, 2007. 1.3% of 86,000 active;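 active means compounds whose percent inhibition of the receptor-coactivator binding signal exceeds about 50% in the single-dose screen, limit read from the data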;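 further: 0% = receptor plus peptide wells without compound and 100% = peptide-only wells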
ERa coact pot: enhancers of ERα–SRC-1 coactivator binding, primary screen, biochemical, TR-FRET, ERα LBD, low estradiol; 1.3% of 86,000 active; coactivator binding (% of control), % at 25.6 µM; Estrogen receptor (Homo sapiens), P03372; TR-FRET ERalpha-LBD/SRC-Cy5 coactivator binding, 2 h; 100 = basal binding, no effect; in the data active means activity above about 200%;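 further: binding measured in presence of low estradiol as agonist stimulus; 0% = peptide alone without receptor and 100% = receptor with peptide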
BAP1 inh: inhibitors of BAP1 deubiquitinase, primary screen, biochemical, Ub-AMC fluorescence, kinetic. calls only at 20 µM. recombinant BAP1, Ub-AMC hydrolysis fluorescence kinetic; active compounds read low. AID 436, 2006. 0.48% of 72,000 active. Ubiquitin carboxyl-terminal hydrolase BAP1 (Homo sapiens), Q92560;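 active means activity remaining at or below 50% of control, provided the compound also passes the data quality filters; inactive means the rest, including low values that fail the filters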;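 further: 100% = DMSO wells rate and 0% = substrate alone blank rate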
* = called active by the depositor; i = inactive; . = no result shown; [ ] = remark or other dose.

SMILES	RORa activator	SF-1 act	ERa SRC1 inh	ERb SRC1 inh	ERa coact pot	BAP1 inh
CCn1cc(C(=O)Nc2ccc(-n3cnnn3)c(OC)c2)c(=O)c2ccc(C)nc21	11.1	2.6	-45.9	-0.6	337.1*[fluorescence artefact?]	i
Cc1ccc(C2C(N3C(=O)c4ccc([N+](=O)[O-])cc4C3=O)C(=O)N2c2ccc(C)c(F)c2)cc1 (configuration not stated)	.	.	.	.	.	i
Cc1ccc(NC(=O)CCCCCN2C(=O)c3ccccc3C2=O)c(Br)c1	.	.	.	.	.	i
Nc1nc(CSc2ncn(-c3ccccc3)n2)cs1	43.9	59.4*	-7.1	0.9	118.7	i
Cc1cc(C)c2cc(C#N)c(SCC(=O)NCc3ccco3)nc2c1	-17.0	-1.3	44.3	36.2	151.4	.
Cc1noc(C)c1COc1ccc(C(=O)OCC(=O)N2c3ccccc3NC(=O)C2(C)C)cc1	.	.	73.0*	67.8*	53.9	.
c1ccc(CSc2ncn(-c3ccccc3)n2)cc1	48.0	81.0*	-9.7	-11.8	117.2	i
CCN(c1ccccc1)c1ncnc2c1cnn2-c1ccccc1	59.3*	59.1*	-0.9	-6.4	125.8	i
COc1ccc(C(C)=O)cc1COC(=O)c1ccc(OCc2c(C)noc2C)cc1	-6.2	8.2	54.8*[fluorescence artefact?]	42.1	277.3*	i
COC(=O)Oc1c(Br)c(=O)oc2ccccc12	19.5	-18.7	63.8*	45.3	31.5	i
Cc1ccc(C)n1-c1cccc(C(=O)O)c1	17.1	7.3	-0.4	25.5	327.6*	.
O=C(Nc1ccccc1)Nc1cccc2cccnc12	86.2*	46.8	6.5	4.8	113.7	i
C/C(N)=C(/C#N)C(=O)COC(=O)c1cc(C)n(-c2ccc(F)cc2)c1C	67.3*	64.7*	-0.6	6.7	85.7	i
COc1ccc(OC)c(C(=O)CSc2nnc(-c3ccc(OC)c(OC)c3)o2)c1	-7.6	-8.1	-10.5	27.1	329.1*	i
O=C(c1ccc(Cl)cc1)N1CCN(c2ccc(C(F)(F)F)cc2[N+](=O)[O-])CC1	.	.	.	.	.	i
O=C(NCC1COc2ccccc2O1)c1ccco1 (configuration not stated)	-12.1	13.6	.	.	.	i
O=S(=O)(c1ccc(Br)c2nsnc12)N1CCC(Cc2ccccc2)CC1	.	.	.	.	.	i
Cc1ccc(Nc2nnc(SCC(=O)NCc3ccco3)s2)cc1	-7.8	-8.2	68.2*	49.2	74.2	i
O=c1[nH]cc(-n2c(=O)c3ccccc3c3ccccc3c2=O)c(=O)[nH]1	.	.	.	.	.	i
Nn1c(SCC(=O)Nc2ccccc2F)nnc1-c1cccnc1	-9.6	6.0	4.3	8.1	126.4	i
c1ccc(CCn2c(SCCN3CCOCC3)nc3ccccc32)cc1	.	.	.	.	.	i
Cc1csc2ncc(C(=O)Nc3ccc4c(c3)OCCO4)c(=O)n12	97.2*	34.5	12.2	5.7	120.7	i
O=C(NCc1ccccc1)NC1CCCCC1	38.5	28.5	0.3	-6.8	107.4	i
CCCc1cc(=O)n2[nH]c(-c3ccccc3)cc2n1	52.0*	68.5*	-2.6	1.3	111.5	i
O=C(N/C=N/OCc1ccc(Cl)cc1Cl)NOCc1c(Cl)cccc1Cl	.	.	26.3	30.3	213.0*	.
SMILES	RORa activator	SF-1 act	ERa SRC1 inh	ERb SRC1 inh	ERa coact pot	BAP1 inh
CCOC(=O)CNC(=O)c1sc(NC(=O)c2ccccc2F)nc1C	29.1	53.2*	-7.5	-5.6	109.4	i
Cc1ccsc1C(=O)OCC(=O)Nc1sccc1C(N)=O	41.5	74.5*	21.8	31.8	90.7	i
c1ccc(-n2ncc3c(NCCN4CCCCC4)ncnc32)cc1	40.0	68.8*	-6.3	-3.9	98.2	i
Cc1cc(OCC(O)CN2CCN(c3ccc(F)cc3)CC2)cc(C)c1Cl (configuration not stated)	.	.	.	.	.	i
CCc1ccc(NC(=O)c2cc(C(C)C)on2)cc1	61.9*	10.9	4.5	5.8	112.0	i
COCCCNC(=O)c1cccn2c(=O)c3cc4ccccc4cc3nc12	.	.	-32.0	-11.0	117.3	.
COc1ccc(C(=O)CSc2nc(C)cc(C)c2C#N)cc1	.	.	.	.	.	i
CC(=O)N1c2ccccc2NC2=C(C(=O)CC(c3ccccc3)C2)C1c1ccc2c(c1)OCO2 (configuration not stated)	.	.	.	.	.	i
Cc1csc2ncc(C(=O)Nc3ccccc3Cl)c(=O)n12	38.0	25.3	58.4*[fluorescence artefact?]	64.9*[fluorescence artefact?]	238.6*[fluorescence artefact?]	i
Cc1ccc(S(=O)(=O)Nc2ccc(Br)cc2C(=O)c2ccc(Cl)cc2)cc1	.	.	.	.	.	i
COc1ccc2nc(SCC(=O)N3CCNC3=O)[nH]c2c1	44.9	64.8*	4.6	-4.0	107.0	i
COc1ccc(NC(=O)c2ccco2)cc1N	14.7	49.0	55.4*	60.9*	49.7	i
Cn1nc(C(=O)NCc2ccccn2)c2ccccc2c1=O	3.1	-6.7	4.1	1.9	103.4	i
CC(=O)Oc1ccc2c3c(c(=O)oc2c1)CCC3	.	.	.	.	.	i
CCc1nnc(NC(=O)CSc2nnc(-c3ccc(S(=O)(=O)N(CC)CC)cc3)n2CC)s1	.	.	26.0	12.7	90.0	.
Cc1cc(N)n2ncc(-c3ccccc3)c2n1	88.5*	75.3*	-0.5	-17.4	128.2	i
COc1ccc(Cl)cc1NC(=O)c1ocnc1C	-5.4	-1.7	52.2*	62.4*	54.6	i
CCOC(=O)c1ccc(N2C(=O)c3n[nH]c(C)c3C2c2ccc(OC)cc2)cc1 (configuration not stated)	-8.7	-4.6	98.8*[fluorescence artefact?]	-7.4	110.1	i
CCN(CC)CCNC1=CC(=O)OC12CCCCC2	.	.	31.0	-4.0	105.7	.
O=C(NC1CCN(Cc2ccccc2)CC1)C1CCCN(c2nnc(-n3cccc3)s2)C1 (configuration not stated)	-13.1	12.9	18.1	4.5	122.4	i
Clc1ccc2nc(Cl)cc(-c3ccccc3)c2c1	.	.	.	.	.	i
COc1cc(NC(=O)c2ccc3c(c2)OCO3)c2ncccc2c1	9.6	22.2	13.7	13.0	136.9	i
